Experimental data as given in ChEMBL document CHEMBL1122207, “Antitumor agents. 2. Bisguanylhydrazones of anthracene-9,10-dicarboxaldehydes” (1982).

What was measured:
Assay type in all cases: functional
Mus musculus [1] = assay: Percent increase in median life span of BDF1 mice with P-388 leukemia at dose 12.5 mg/kg administered intraperitoneally; conditions: BDF1, P388, ip, route intraperitoneal
Mus musculus [2] = species: Mus musculus; assay: Anticancer activity measured as the number of survivors of the total treated mice with P-388 leukemia at 30 days.
Method in brief: (§1)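 BDF1 or CDF1 mice given 10^6 ascitic P-388 leukemia cells ip, then treated ip on days 1, 5 and 9. Cures are survivors over total treated at 30 days.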

Mus musculus [3] = assay: Percent increase in median life span of BDF1 mice with B-16 melanoma at dose 6 mg/kg administered intraperitoneally; conditions: BDF1, B16, ip, route intraperitoneal
Method in brief: (§2)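 BDF1 mice were implanted ip with a homogenate from 0.05 g of B-16 melanoma. Ip dosing ran on days 1-9, starting 24 h after implant, in dose-response studies following NCI protocols. The read-out was percent increase in life span (ILS). T/C ≥125% was taken as significant.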

Mus musculus [4] = species: Mus musculus; assay: Number of survivors of the total treated mice with B-16 melanoma, at 60 days.
Method in brief: (§3)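 BDF1 mice were implanted ip with a homogenate from 0.05 g of B-16 melanoma and dosed ip on days 1-9. Cures are survivors over total at 60 days.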

Mus musculus [5] = assay: Percent increase in median life span of BDF1 mice with P-388 leukemia at dose 3.1 mg/kg administered intraperitoneally; conditions: BDF1, P388, ip, route intraperitoneal
Mus musculus [6] = species: Mus musculus; assay: Cures is the number of survivors of the total treated mice (6) with P-388 leukemia, at 30 days.; method in brief: as §1
Mus musculus [7] = species: Mus musculus; assay: Cures is the number of survivors of the total treated mice (10) with B-16 melanoma, at 60 days.; method in brief: as §3
Mus musculus [8] = assay: Percent increase in median life span of BDF1 mice with B-16 melanoma at dose 3.1 mg/kg administered intraperitoneally; conditions: BDF1, B16, ip, route intraperitoneal; method in brief: as §2
Mus musculus [9] = species: Mus musculus; assay: Cures is the number of survivors of the total treated mice (6) with P-388 leukemia, at 60 days.
Mus musculus [10] = assay: Percent increase in median life span of BDF1 mice with B-16 melanoma at dose 1.5 mg/kg administered intraperitoneally; conditions: BDF1, B16, ip, route intraperitoneal; method in brief: as §2
Mus musculus [11] = assay: Percent increase in median life span of BDF1 mice with P-388 leukemia at dose 6.25 mg/kg administered intraperitoneally; conditions: BDF1, P388, ip, route intraperitoneal
Mus musculus [12] = assay: Percent increase in median life span of BDF1 mice with B-16 melanoma at dose 50 mg/kg administered intraperitoneally; conditions: BDF1, B16, ip, route intraperitoneal; method in brief: as §2
Mus musculus [13] = assay: Percent increase in median life span of BDF1 mice with P-388 leukemia at dose 100 mg/kg administered intraperitoneally; conditions: BDF1, P388, ip, route intraperitoneal
Mus musculus [14] = assay: Percent increase in median life span of BDF1 mice with P-388 leukemia at dose 50 mg/kg administered intraperitoneally; conditions: BDF1, P388, ip, route intraperitoneal
Mus musculus [15] = assay: Percent increase in median life span of BDF1 mice with P-388 leukemia at dose 25 mg/kg administered intraperitoneally; conditions: BDF1, P388, ip, route intraperitoneal
Mus musculus [16] = assay: Percent increase in median life span of BDF1 mice with B-16 melanoma at dose 3 mg/kg administered intraperitoneally; conditions: BDF1, B16, ip, route intraperitoneal; method in brief: as §2
Mus musculus [17] = assay: Percent increase in median life span of BDF1 mice with B-16 melanoma at dose 6.00 mg/kg administered intraperitoneally; conditions: BDF1, B16, ip, route intraperitoneal; method in brief: as §2
Mus musculus [18] = assay: Percent increase in median life span of BDF1 mice with B-16 melanoma at dose 6.25 mg/kg administered intraperitoneally; conditions: BDF1, B16, ip, route intraperitoneal; method in brief: as §2

| Compound | ILS at 12.5 mg/kg (Mus musculus [1]) | Cures (Mus musculus [2]) | Cures (Mus musculus [4]) | Cures (Mus musculus [6]) | Cures (Mus musculus [7]) | further results |
| --- | --- | --- | --- | --- | --- | --- |
| Br.Br.CN(/N=C/c1c2ccccc2c(/C=N/N(C)C(=N)N)c2ccccc12)C(=N)N | 91% | 0 | 0 |  |  | ILS at 6 mg/kg (Mus musculus [3]): 50% |
| Cl.Cl.Fc1ccc2c(/C=N/NC3=NCCN3)c3cc(F)ccc3c(/C=N/NC3=NCCN3)c2c1 |  |  |  | 1 | 1 | ILS at 3.1 mg/kg (Mus musculus [5]): 135%; ILS at 3.1 mg/kg (Mus musculus [8]): 111% |
| C(=N\NC1=NCCN1)/c1c2ccccc2c(/C=N/NC2=NCCN2)c2c1ccc1ccccc12.Cl.Cl | 90% |  | 0 |  |  | Cures (Mus musculus [9]): 1 |
| CN1CCCN=C1N/N=C/c1c2ccccc2c(/C=N/NC2=NCCCN2C)c2ccccc12.Cl.Cl |  |  | 0 | 1 |  | ILS at 1.5 mg/kg (Mus musculus [10]): 80%; ILS at 6.25 mg/kg (Mus musculus [11]): 148% |
| Cl.Cl.Fc1cccc2c(/C=N/NC3=NCCN3)c3c(F)cccc3c(/C=N/NC3=NCCN3)c12 |  |  |  | 1 | 5 | ILS at 50 mg/kg (Mus musculus [12]): 194%; ILS at 100 mg/kg (Mus musculus [13]): 140% |
| Cl.Cl.N=C(N/N=C/c1c2ccccc2c(/C=N/NC(=N)Nc2ccccc2)c2ccccc12)Nc1ccccc1 |  | 0 | 0 |  |  | ILS at 50 mg/kg (Mus musculus [14]): 67%; ILS at 6 mg/kg (Mus musculus [3]): 50% |
| Cl.Cl.N=C(N)N/N=C/c1c2ccccc2c(/C=N/N=C(N)N)c2ccccc12 |  |  | 0 | 3 |  | ILS at 25 mg/kg (Mus musculus [15]): 132%; ILS at 3 mg/kg (Mus musculus [16]): 67% |
| CN(C)CCC/N=C(\S)N/N=C/c1c2ccccc2c(/C=N/N/C(S)=N/CCCN(C)C)c2ccccc12.Cl.Cl |  | 0 | 0 |  |  | ILS at 6 mg/kg (Mus musculus [17]): 77%; ILS at 6.25 mg/kg (Mus musculus [11]): 100% |
| C(=N\NC1=NCCN1)/c1c2ccccc2c(/C=N/NC2=NCCN2)c2cc3ccccc3cc12.Cl.Cl | 91% | 0 |  |  | 1 | ILS at 6.25 mg/kg (Mus musculus [18]): 136% |
| Cl.Cl.S=C(NCCCN1CCOCC1)N/N=C/c1c2ccccc2c(/C=N/NC(=S)NCCCN2CCOCC2)c2ccccc12 |  | 0 | 0 |  |  | ILS at 50 mg/kg (Mus musculus [12]): 75%; ILS at 100 mg/kg (Mus musculus [13]): 53% |
